Activity and inhibition data for one molecule are collected here from ChEMBL document CHEMBL3259660, “Haloemodin as novel antibacterial agent inhibiting DNA gyrase and bacterial topoisomerase I” (J Med Chem, 2014).

Active and inactive are the calls of the source. The calls are words filed in the database; no cut-off is given here.

Experiment [1] in a line: Binding affinity to supercoiled pHOT-1 DNA assessed as unwinding of DNA helix by measuring shift of negative to positive supercoiled pHOT-1 at 10 to 150 uM treated 15 mins prior to human topoisomerase 1 addition for 30 mins by agarose gel electrophoresis.
The target of experiment [2] is T1, DNA topoisomerase 1 (Escherichia coli (strain K12)) (UniProt P06612).
T1 sequence (whole entry): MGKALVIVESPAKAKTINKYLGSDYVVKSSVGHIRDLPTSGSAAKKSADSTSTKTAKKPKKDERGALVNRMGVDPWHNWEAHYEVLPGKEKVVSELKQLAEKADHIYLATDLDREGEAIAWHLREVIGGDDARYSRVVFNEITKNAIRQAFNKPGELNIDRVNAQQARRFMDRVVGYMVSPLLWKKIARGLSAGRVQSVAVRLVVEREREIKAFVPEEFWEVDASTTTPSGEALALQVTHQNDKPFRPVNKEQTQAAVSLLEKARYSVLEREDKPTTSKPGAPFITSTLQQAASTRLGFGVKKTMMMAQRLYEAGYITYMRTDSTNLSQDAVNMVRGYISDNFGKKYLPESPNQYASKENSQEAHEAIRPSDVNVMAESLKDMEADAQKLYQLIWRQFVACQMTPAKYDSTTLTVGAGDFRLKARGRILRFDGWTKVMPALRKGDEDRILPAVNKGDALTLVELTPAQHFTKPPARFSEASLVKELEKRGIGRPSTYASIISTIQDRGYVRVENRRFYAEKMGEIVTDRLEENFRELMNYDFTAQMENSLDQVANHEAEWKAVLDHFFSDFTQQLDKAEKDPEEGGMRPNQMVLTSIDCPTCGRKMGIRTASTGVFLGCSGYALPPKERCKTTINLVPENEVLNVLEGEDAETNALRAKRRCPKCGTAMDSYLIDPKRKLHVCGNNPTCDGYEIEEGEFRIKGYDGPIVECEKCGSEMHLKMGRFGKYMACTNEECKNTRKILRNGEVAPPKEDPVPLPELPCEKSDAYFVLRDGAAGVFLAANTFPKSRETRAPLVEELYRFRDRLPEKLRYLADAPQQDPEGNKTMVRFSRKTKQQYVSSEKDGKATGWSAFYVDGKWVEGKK
Briefly: Inhibition of Escherichia coli topoisomerase 1-mediated pHOT-1 DNA relaxation treated with pHOT-1 substrate for 15 mins prior to enzyme addition for 30 mins by agarose gel electrophoresis.

The target in experiment [3] is T1, DNA topoisomerase 1 (Escherichia coli (strain K12)). Briefly: Inhibition of Escherichia coli topoisomerase 1-mediated pHOT-1 DNA relaxation at >90 uM treated with pHOT-1 substrate for 15 mins prior to enzyme addition for 30 mins by agarose gel electrophoresis.
Experiment [4] relates to Escherichia coli. Nature of the experiment: Inhibition of Escherichia coli DNA gyrase-mediated pHOT-1 supercoiling at 30 uM after 30 mins by agarose gel electrophoresis in presence of ATP. The gist of the method: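 Supercoiling: 100 ng relaxed pHOT-1 with 1 U S. aureus or E. coli gyrase and graded compound concentrations, ATP present, 37 °C for 30 min. Stopped with 10% SDS, 1% agarose electrophoresis, ethidium bromide staining, UV imaging; ciprofloxacin positive control.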

Turning to `Cc1cc(O)c2c(c1)C(=O)c1c(I)c(O)c(I)c(O)c1C2=O`, the result in experiment [1] was inactive. In experiment [2], the inhibition result was “Dose-dependent effect”. In addition, the inhibition entry in experiment [3] and in experiment [4] was “Active” throughout.
